The target of test [1] is Adenosine receptor A2a (Homo sapiens) (UniProt P29274). The test is described as follows: In vitro allosteric enhancer (AE) activity for adenosine A2A receptor at 50 uM.
Test [2] concerns the target T1, Adenosine receptor A1 (Homo sapiens) (UniProt P30542).
T1 sequence (whole entry): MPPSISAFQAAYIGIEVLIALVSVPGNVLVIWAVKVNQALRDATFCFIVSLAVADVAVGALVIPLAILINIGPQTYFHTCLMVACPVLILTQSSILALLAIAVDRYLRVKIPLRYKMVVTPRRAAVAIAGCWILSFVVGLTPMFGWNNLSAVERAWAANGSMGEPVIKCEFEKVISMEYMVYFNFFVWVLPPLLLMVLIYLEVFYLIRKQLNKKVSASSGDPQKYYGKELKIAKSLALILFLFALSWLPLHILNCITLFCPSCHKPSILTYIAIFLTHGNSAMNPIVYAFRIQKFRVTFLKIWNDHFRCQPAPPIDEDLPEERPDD
The experiment in a line: In vitro allosteric enhancer (AE) activity for adenosine A1 receptor maximal score from curve fitting.

Test [3] concerns the target T2, Adenosine receptor A3 (Homo sapiens) (UniProt P0DMS8).
T2 sequence (whole entry): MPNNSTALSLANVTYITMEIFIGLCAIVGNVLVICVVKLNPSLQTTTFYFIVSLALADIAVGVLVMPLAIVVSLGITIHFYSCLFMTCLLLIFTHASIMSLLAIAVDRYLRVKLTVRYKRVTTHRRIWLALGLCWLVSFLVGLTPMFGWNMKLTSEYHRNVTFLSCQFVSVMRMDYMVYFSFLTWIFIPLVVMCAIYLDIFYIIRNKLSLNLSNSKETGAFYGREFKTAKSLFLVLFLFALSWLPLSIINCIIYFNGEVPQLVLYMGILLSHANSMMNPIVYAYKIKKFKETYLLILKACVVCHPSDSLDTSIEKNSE
The test is described as follows: Inhibition of human adenosine receptor A3 at 10 uM.

Test [4] concerns the target T3, Adenosine receptor A1 (Rattus norvegicus) (UniProt P25099).
T3 sequence (whole entry): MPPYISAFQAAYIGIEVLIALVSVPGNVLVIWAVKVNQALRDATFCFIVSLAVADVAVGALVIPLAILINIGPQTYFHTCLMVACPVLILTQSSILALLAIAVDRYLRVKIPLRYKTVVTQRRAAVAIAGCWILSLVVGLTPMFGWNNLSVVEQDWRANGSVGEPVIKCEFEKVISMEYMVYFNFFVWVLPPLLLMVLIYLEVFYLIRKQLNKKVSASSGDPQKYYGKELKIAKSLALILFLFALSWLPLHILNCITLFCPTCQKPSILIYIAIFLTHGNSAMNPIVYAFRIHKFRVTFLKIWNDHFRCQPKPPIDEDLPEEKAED
The test is described as follows: Allosteric enhancer (AE) activity against rat adenosine A1 receptor.

In test [5] the target is T2, Adenosine receptor A3 (Homo sapiens). The test is described as follows: In vitro allosteric enhancer (AE) activity for adenosine A3 receptor at 50 uM.
The target in test [6] is T1, Adenosine receptor A1 (Homo sapiens). The test is described as follows: (§1) In vitro allosteric enhancer (AE) activity for adenosine A1 receptor at 50 uM. An outline of the steps:
(§2)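 Single-point screen on membranes from CHO-K1 cells stably expressing hA1AR. Candidate enhancer was added at 50 μM final for 5 min. Dissociation was then started with 8-cyclopentyltheophylline plus GTPγS and run 10 min. Score = % specific agonist binding remaining; two to three assays, each in triplicate.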

Test [7] has the same target. The test is described as follows: Inhibition of human adenosine receptor A1 at 10 uM. An outline of the steps:
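CHO-K1 hA1AR membranes at 0.5 mg/mL in 10 mM HEPES pH 7.4 with 1 mM EDTA, 1 U/mL adenosine deaminase, 5 mM MgCl2 and 2 nM [3H]CPX. Mixed 1:1 with buffer containing 20 μM enhancer. Equilibrium 3 h at room temperature; 100 μM NECA defined nonspecific binding. Inhibition expressed relative to control specific binding; duplicate assays.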

The target is the same in test [8]. The test is described as follows: Allosteric enhancer (AE) activity against human adenosine A1 receptor at 50 uM. In short, it runs like this:
as §2

Test [9] has as its target T4, Adenosine receptor A1 (Homo sapiens, UniProt P30542).
T4 sequence (P30542 whole entry): T1 sequence (whole entry)
The test is described as follows: Antagonist activity against adenosine A1 receptor. It is filed as functional. Also on record: concentration or dose not given beside the values. An outline of the steps: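 Equilibrium binding on CHO-K1 hA1AR membranes (15 μg) in 10 mM HEPES pH 7.4, 1 mM EDTA, 1 U/mL adenosine deaminase, 4 nM [3H]CPX. Mixed with an equal volume of 200 μM enhancer in HEPES–10% DMSO; 200 μM NECA for nonspecific binding. Incubated 3 h at room temperature, then filtered.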

For test [10], the target named is T3, Adenosine receptor A1 (Rattus norvegicus). The test is described as follows: Allosteric enhancer (AE) activity against rat adenosine A1 receptor at 50 uM.
Test [11] addresses T1, Adenosine receptor A1 (Homo sapiens). Described as §1. In short, it runs like this:
as §2
The source holds these as a separate data set.

Test [12] shares this target. The description is as §1. In short, it runs like this:
as §2
The source holds these as a separate data set.

The structures appear in SMILES notation.

Usually inhibition stands for the relative decrease from the control value, in per cent. The term Inhibition denotes the share of the control response that was lost under treatment.

Chain of Adenosine receptor A2a (Homo sapiens) (P29274 whole entry): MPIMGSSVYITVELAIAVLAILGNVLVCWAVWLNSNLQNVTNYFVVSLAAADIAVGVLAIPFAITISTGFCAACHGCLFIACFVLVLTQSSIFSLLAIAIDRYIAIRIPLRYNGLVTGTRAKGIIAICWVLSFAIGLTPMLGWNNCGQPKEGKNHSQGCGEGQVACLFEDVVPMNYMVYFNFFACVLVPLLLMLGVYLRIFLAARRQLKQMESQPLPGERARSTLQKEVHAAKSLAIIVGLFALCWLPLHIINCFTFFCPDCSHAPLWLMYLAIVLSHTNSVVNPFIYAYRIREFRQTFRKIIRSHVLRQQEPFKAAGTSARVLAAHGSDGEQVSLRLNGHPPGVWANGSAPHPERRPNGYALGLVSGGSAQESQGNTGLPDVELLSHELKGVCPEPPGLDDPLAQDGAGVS

Regarding `Nc1nc2c(s1)Cc1cc(-c3ccc4c(c3)OCO4)ccc1-2`, the Alloste ic enhan er (AE) was 0% in test [1]; 48.8% in test [4]; 2.9% in [5]; 82% in [6]; 90.7% in test [8]. For the same molecule, the Allosteric enhancer (AE) in test [2] is 91%. Moreover, the inhibition was 22.5% in test [3] and 10.5% in test [7]. Also, in test [9], the Inhibition is 11.6%.

Consider `COc1ccc(-c2ccc3c(c2)Cc2sc(N)nc2-3)cc1OC`, for which the Alloste ic enhan er (AE) amounted to 0.2% in [1]; 39.1% in test [10]; 10.1% in test [5]; 82% in [6]; 83.9% in test [8]. Moreover, in test [2], the Allosteric enhancer (AE) worked out at 82.7%. The values for the inhibition in [3] and in test [7] were 45% and 18.8%, respectively. This molecule yielded an Inhibition in test [9] of 19.2%.

With `COc1ccc(-c2ccc3c(c2)Cc2sc(N)nc2-3)cc1`, the Alloste ic enhan er (AE) in [11] amounted to 90.2%; in test [1], 0%; in test [4] it was 32.3%; in [5], 18%; in [6], 87%; in [8] it was 72%. Also, the inhibition in test [3] is 37.6%; in test [7] it was 25.2%. The same molecule displayed an Inhibition in test [9] of 13.3%.

On to `CN(C)c1ccc(-c2ccc3c(c2)Cc2sc(N)nc2-3)cc1`, for which the Alloste ic enhan er (AE) in test [1] came out at 3.4%; in [12] it was 81.8%; in test [4] it was 31.7%; in test [5], 24.8%; in [6], 81%; in [8], 67.9%. The results for the inhibition in test [3] and in test [7] were 38.6% and 23.1%, respectively. This molecule also returned an Inhibition in test [9] of 12.5%.

(Values after ChEMBL document CHEMBL1145162, “6-aryl-8H-indeno[1,2-d]thiazol-2-ylamines: A1 adenosine receptor agonist allosteric enhancers having improved potency” (J Med Chem, 2005).)
